From ChEMBL document CHEMBL2046302, “Fused tricyclic indoles as S1P₁ agonists with robust efficacy in animal models of autoimmune disease” (Bioorg Med Chem Lett, 2012)

Experiments:
[1] = Clearance in Sprague-Dawley rat at 2 mg/kg, iv and 3 mg/kg, po; type: ADME, organism-based; conditions: in vivo
Summary of the method: (§1)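 Male Sprague–Dawley rats received 2.0 mg/kg IV in 100% PEG400 and 3.0 mg/kg PO in 0.5% methyl cellulose. Clearance, Vss, terminal half-life, Cmax, AUClast and oral bioavailability were derived from plasma levels.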

[2] = test system: Salmonella typhimurium; assay: Mutagenic activity against Salmonella typhimurium assessed as base pair mutation by ames test; type: toxicity, organism-based; conditions: salmonella enterica subsp. enterica serovar typhimurium
Summary of the method: (§2)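 Ames bacterial reverse mutation test on five strains, scored for frame-shift and base-pair substitution mutations.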

[3] = biological target: T1, Sphingosine 1-phosphate receptor 1 (Homo sapiens, UniProt P21453); assay: Agonist activity against human S1P1 assessed as accumulation of cAMP by HTRF assay; type: functional
T1 sequence (P21453 whole entry): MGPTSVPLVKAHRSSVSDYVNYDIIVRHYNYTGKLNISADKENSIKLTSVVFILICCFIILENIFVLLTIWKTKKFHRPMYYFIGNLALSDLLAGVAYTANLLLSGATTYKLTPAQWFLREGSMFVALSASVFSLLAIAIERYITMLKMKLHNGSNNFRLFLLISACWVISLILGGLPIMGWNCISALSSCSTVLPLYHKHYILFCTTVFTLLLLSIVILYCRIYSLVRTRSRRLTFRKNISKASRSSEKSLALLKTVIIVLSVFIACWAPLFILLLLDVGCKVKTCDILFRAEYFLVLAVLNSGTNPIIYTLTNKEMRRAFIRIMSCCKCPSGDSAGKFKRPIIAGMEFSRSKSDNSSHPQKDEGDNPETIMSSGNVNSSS
Summary of the method: (§3)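 Agonist EC50 was read from a cAMP HTRF assay run on human, rat and mouse S1P1. Response was scaled against S1P, and values are the mean of three or more replicates.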

[4] = Cmax in Sprague-Dawley rat in Sprague-Dawley rat at 2 mg/kg, iv and 3 mg/kg, po; type: ADME, organism-based; conditions: in vivo; summary of the method: as §1
[5] = Oral bioavailability in Sprague-Dawley rat at 3 mg/kg; type: ADME, organism-based; conditions: in vivo; summary of the method: as §1
[6] = biological target: Cytochrome P450 2C9 (Homo sapiens, UniProt P11712); assay: Inhibition of CYP2C9; type: ADME
Cytochrome P450 2C9, sequence (P11712 whole entry): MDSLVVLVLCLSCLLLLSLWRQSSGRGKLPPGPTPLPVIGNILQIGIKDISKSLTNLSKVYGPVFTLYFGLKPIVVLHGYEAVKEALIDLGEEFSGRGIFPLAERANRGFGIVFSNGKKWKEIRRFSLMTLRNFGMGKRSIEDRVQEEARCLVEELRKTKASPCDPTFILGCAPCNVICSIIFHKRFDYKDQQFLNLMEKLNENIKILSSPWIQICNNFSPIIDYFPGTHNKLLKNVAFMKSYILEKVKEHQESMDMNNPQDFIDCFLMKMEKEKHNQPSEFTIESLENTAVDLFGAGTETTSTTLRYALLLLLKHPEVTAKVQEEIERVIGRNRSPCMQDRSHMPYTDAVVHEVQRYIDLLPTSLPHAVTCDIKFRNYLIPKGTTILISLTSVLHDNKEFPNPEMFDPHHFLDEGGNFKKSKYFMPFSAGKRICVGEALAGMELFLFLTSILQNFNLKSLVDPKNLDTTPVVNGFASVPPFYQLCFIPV

[7] = Terminal half life in Sprague-Dawley rat at 2 mg/kg, iv and 3 mg/kg, po; type: ADME, organism-based; conditions: in vivo, read-out: beta t1/2 (converted); summary of the method: as §1
[8] = biological target: Sphingosine 1-phosphate receptor 5 (Homo sapiens, UniProt Q9H228); assay: Agonist activity against human S1P5 by beta arrestin recruitment assay; type: functional
Sphingosine 1-phosphate receptor 5, sequence (Q9H228 whole entry): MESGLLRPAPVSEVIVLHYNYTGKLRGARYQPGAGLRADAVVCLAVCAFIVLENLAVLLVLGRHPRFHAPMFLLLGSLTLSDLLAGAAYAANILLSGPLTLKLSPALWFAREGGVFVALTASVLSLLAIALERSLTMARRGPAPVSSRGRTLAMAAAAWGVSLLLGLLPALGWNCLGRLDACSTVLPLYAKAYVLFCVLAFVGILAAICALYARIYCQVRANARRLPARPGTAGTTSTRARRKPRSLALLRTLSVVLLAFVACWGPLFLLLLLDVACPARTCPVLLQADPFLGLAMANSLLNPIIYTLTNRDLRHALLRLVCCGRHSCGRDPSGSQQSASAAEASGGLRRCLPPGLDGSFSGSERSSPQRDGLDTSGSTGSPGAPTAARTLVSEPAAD
Summary of the method: (§4)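 Agonist EC50 at human S1P1 through S1P5 was measured by β-arrestin recruitment. Values are the mean of three or more replicates.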

[9] = Volume of distribution at steady state in Sprague-Dawley rat at 2 mg/kg, iv and 3 mg/kg, po; type: ADME, organism-based; conditions: in vivo, read-out: Vdss; summary of the method: as §1
[10] = biological target: Sphingosine 1-phosphate receptor 3 (Homo sapiens, UniProt Q99500); assay: Agonist activity against human S1P3 by beta arrestin recruitment assay; type: functional; summary of the method: as §4
Sphingosine 1-phosphate receptor 3, sequence (Q99500 whole entry): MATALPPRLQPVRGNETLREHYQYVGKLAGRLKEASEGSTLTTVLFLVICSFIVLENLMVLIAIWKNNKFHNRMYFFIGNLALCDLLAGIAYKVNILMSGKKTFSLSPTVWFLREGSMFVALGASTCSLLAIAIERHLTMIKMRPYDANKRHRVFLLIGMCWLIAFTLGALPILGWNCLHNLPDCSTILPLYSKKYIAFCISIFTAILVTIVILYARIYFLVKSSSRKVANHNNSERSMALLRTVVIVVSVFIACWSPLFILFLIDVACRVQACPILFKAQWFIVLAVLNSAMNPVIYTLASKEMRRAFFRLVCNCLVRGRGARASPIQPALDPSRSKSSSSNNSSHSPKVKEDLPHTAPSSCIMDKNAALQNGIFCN

[11] = biological target: Cytochrome P450 2D6 (Homo sapiens, UniProt P10635); assay: Inhibition of CYP2D6; type: ADME
[12] = test system: Rattus norvegicus; assay: Toxicity in telemeterized Charles-River Sprague-Dawley rat assessed as reduction in heart rate at 30 mg/kg, po measured over 20 hrs; type: organism-based; set-up: dose 30 mg/kg, route oral; conditions: in vivo
Summary of the method: (§5)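 Telemeterized Charles River Sprague–Dawley rats received 3 or 30 mg/kg orally as a suspension in 0.5% methyl cellulose, with vehicle-treated and positive-control groups. Heart rate was recorded hourly over 20 h.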

[13] = biological target: Cytochrome P450 2C19 (Homo sapiens, UniProt P33261); assay: Inhibition of CYP2C19; type: ADME
Cytochrome P450 2C19, sequence (P33261 whole entry): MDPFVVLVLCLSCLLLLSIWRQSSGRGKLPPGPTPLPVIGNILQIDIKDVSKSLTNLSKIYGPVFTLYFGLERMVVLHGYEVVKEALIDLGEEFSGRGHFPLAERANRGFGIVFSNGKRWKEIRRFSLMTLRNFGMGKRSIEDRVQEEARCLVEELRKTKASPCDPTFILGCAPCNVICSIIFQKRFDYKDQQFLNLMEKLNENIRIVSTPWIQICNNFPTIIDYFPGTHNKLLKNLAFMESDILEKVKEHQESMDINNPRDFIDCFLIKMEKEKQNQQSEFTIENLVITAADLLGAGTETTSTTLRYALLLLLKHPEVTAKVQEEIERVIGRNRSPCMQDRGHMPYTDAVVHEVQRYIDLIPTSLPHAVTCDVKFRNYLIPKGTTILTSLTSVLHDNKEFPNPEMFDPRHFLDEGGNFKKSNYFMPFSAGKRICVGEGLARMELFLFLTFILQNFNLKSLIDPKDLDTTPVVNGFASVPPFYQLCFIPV

[14] = Half life in rat liver microsome; type: ADME; conditions: liver microsomes
[15] = biological target: Cytochrome P450 3A4 (Homo sapiens, UniProt P08684); assay: Inhibition of CYP3A4; type: ADME
Cytochrome P450 3A4, sequence (P08684 whole entry): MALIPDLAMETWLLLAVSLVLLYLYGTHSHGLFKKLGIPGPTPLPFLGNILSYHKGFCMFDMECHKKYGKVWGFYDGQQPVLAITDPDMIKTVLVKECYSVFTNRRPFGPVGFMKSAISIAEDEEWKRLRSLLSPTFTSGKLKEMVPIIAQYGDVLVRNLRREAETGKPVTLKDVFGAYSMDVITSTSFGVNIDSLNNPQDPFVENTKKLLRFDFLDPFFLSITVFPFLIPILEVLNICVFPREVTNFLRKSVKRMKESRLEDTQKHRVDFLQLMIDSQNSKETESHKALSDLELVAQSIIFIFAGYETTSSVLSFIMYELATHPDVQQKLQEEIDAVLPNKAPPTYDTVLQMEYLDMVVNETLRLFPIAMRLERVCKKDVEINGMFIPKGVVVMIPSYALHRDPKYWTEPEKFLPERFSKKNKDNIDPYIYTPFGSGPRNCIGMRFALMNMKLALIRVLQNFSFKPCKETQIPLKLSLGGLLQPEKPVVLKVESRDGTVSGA

[16] = test system: Salmonella typhimurium; assay: Mutagenic activity against Salmonella typhimurium assessed as frame shift mutation by ames test; type: toxicity, organism-based; conditions: salmonella enterica subsp. enterica serovar typhimurium; summary of the method: as §2
[17] = biological target: T2, Cytochrome P450 1A2 (Homo sapiens, UniProt P05177); assay: Inhibition of CYP1A2; type: ADME
T2 sequence (P05177 whole entry): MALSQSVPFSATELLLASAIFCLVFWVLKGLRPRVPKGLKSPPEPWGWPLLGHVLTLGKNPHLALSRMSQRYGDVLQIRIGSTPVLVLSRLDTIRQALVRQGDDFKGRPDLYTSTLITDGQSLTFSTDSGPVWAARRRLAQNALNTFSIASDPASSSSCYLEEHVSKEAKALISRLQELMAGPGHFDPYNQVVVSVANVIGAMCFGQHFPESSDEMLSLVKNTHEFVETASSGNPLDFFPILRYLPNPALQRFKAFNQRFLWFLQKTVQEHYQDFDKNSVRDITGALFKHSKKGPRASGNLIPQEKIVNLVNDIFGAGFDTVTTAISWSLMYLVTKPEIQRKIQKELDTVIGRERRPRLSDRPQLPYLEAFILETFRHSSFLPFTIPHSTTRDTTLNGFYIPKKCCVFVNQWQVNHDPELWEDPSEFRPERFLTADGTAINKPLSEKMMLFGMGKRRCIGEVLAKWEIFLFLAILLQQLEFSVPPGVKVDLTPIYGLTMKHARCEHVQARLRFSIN

[18] = biological target: T3, Sphingosine 1-phosphate receptor 4 (Homo sapiens, UniProt O95977); assay: Agonist activity against human S1P4 by beta arrestin recruitment assay; type: functional; summary of the method: as §4
T3 sequence (O95977 whole entry): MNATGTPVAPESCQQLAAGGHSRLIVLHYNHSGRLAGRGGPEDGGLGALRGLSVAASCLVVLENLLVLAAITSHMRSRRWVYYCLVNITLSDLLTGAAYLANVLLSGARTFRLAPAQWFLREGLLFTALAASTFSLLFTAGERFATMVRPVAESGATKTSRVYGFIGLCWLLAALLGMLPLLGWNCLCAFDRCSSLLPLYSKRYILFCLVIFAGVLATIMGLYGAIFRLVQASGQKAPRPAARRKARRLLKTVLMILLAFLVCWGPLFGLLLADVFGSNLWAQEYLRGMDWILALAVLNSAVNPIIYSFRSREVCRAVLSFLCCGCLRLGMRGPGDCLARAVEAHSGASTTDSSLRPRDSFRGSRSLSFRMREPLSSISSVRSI

[19] = test system: Rattus norvegicus; assay: Toxicity in telemeterized Charles-River Sprague-Dawley rat assessed as reduction in heart rate at 3 mg/kg, po measured over 20 hrs; type: organism-based; set-up: dose 3 mg/kg, route oral; conditions: in vivo; summary of the method: as §5
[20] = biological target: T4, Voltage-gated inwardly rectifying potassium channel KCNH2 (Homo sapiens, UniProt Q12809); assay: Inhibition of human ERG by astemizole assay
T4 sequence (Q12809 whole entry): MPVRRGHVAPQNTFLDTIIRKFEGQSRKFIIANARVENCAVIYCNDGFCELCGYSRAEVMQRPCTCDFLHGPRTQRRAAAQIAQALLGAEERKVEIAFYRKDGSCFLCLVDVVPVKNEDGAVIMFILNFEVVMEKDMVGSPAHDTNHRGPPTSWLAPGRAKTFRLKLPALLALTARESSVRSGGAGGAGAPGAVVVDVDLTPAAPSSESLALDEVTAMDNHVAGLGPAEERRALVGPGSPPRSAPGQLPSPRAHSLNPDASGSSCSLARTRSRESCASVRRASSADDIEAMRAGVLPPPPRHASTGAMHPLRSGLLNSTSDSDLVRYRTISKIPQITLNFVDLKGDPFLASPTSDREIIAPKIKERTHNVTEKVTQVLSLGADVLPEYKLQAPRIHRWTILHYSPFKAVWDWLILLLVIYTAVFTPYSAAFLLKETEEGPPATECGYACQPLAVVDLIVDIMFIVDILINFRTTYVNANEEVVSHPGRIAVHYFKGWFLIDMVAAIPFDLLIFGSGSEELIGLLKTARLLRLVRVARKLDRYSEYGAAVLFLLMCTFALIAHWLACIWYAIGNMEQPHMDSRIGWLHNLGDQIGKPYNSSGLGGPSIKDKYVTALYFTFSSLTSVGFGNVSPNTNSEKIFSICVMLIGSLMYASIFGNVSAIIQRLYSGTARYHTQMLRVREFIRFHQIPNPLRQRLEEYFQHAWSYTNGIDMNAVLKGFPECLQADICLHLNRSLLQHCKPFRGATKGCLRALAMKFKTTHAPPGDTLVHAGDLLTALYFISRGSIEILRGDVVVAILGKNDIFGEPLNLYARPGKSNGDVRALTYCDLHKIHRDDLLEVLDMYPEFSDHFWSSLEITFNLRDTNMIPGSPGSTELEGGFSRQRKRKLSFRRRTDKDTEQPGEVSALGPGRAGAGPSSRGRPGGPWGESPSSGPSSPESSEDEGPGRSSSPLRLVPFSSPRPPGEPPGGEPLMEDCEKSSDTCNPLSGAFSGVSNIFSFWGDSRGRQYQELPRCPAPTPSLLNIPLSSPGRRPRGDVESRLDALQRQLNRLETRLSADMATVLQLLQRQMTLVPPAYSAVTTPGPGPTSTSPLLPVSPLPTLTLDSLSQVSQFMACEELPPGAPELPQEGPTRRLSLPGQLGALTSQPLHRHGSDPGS

[21] = biological target: Sphingosine 1-phosphate receptor 1 (Rattus norvegicus, UniProt P48303); assay: Agonist activity against rat S1P1 assessed as accumulation of cAMP by HTRF assay; type: functional; summary of the method: as §3
Sphingosine 1-phosphate receptor 1 (Rattus norvegicus, UniProt P48303), sequence (P48303 whole entry): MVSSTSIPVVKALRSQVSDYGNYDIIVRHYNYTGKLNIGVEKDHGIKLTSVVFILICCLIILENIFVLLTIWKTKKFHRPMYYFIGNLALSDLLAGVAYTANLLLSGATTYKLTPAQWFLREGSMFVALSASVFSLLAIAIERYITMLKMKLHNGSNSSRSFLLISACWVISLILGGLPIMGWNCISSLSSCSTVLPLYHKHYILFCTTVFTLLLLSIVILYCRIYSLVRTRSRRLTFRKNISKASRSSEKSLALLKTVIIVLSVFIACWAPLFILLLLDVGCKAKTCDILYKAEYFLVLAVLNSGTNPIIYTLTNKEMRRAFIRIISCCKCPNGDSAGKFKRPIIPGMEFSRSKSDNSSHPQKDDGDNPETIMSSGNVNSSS

[22] = biological target: T4, Voltage-gated inwardly rectifying potassium channel KCNH2; assay: Inhibition of human ERG by patch clamp assay
[23] = biological target: Sphingosine 1-phosphate receptor 1 (Mus musculus, UniProt O08530); assay: Agonist activity against mouse S1P1 assessed as accumulation of cAMP by HTRF assay; type: functional; summary of the method: as §3
Sphingosine 1-phosphate receptor 1 (Mus musculus, UniProt O08530), sequence (O08530 whole entry): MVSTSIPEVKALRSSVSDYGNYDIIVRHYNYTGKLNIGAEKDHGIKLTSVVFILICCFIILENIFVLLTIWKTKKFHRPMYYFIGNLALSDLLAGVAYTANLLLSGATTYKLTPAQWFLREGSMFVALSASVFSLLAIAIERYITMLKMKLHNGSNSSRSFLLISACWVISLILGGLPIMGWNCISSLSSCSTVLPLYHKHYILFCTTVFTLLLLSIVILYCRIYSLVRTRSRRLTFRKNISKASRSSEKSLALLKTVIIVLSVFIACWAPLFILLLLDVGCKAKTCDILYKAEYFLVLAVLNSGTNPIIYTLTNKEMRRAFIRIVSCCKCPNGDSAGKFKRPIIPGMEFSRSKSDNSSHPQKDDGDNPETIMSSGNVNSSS

[24] = biological target: Sphingosine 1-phosphate receptor 2 (Homo sapiens, UniProt O95136); assay: Agonist activity against human S1P2 by beta arrestin recruitment assay; type: functional; summary of the method: as §4
Sphingosine 1-phosphate receptor 2, sequence (O95136 whole entry): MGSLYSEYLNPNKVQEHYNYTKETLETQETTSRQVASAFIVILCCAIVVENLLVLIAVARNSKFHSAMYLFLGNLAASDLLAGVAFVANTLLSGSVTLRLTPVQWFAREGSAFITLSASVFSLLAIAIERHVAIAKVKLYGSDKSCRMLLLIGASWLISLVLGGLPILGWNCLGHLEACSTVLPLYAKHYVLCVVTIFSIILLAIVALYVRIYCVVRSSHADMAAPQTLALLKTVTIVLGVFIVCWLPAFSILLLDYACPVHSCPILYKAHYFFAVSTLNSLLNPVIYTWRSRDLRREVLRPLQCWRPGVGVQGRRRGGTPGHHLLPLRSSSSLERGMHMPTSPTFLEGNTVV

[25] = AUClast in Sprague-Dawley rat in Sprague-Dawley rat at 2 mg/kg, iv and 3 mg/kg, po; type: ADME, organism-based; conditions: plasma; summary of the method: as §1
[26] = Half life in human liver microsome; type: ADME; conditions: liver microsomes
[27] = biological target: T1, Sphingosine 1-phosphate receptor 1; assay: Agonist activity against human S1P1 by beta arrestin recruitment assay; type: functional; summary of the method: as §4

N#Cc1cc(OC(F)(F)F)cc(-c2nc(-c3ccc4c(c3)cc3n4CCC3CC(=O)O)no2)c1 (single isomer, unassigned; enantiomer 2)
clearance [1]: 0.422 mL/min/kg
Activity [2]: Non-toxic
EC50 [3]: 0.08 nM
Cmax [4]: 13300 ng/mL
bioavailability [5]: 100%
IC50 [6]: > 30 µM
half-life [7]: 4.68 h
EC50 [8]: 0.021 µM
Vd [9]: 0.234 L/kg
EC50 [10]: > 100 µM
IC50 [11]: > 30 µM
Activity [12]: Non-toxic
IC50 [13]: > 30 µM
half-life [14]: > 1 h
IC50 [15]: > 30 µM
Activity [16]: Non-toxic
IC50 [17]: > 30 µM
EC50 [18]: > 100 µM
Activity [19]: Non-toxic
IC50 [20]: > 30 µM
EC50 [21]: 0.0001 µM
IC50 [22]: > 400 µM
EC50 [23]: 0.00052 µM
EC50 [24]: > 100 µM
AUC(0-t) [25]: 124 µg·h/mL
half-life [26]: > 1 h
EC50 [27]: 0.0048 µM
